High-throughput results as filed in PubChem BioAssay.
Only some compounds are listed: those with a hit (about 4.1% of all), similar ones and a draw of the others.
hERG protect: shields human hERG channel from block by proarrhythmic agents; Q12809; CHO-hERG, FluxOR thallium flux, dofetilide IC70 present; activation (rescue from dofetilide block), less the hit threshold, % at 10 µM; 310,000 tested, 0.51% active; AID 1511;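 active = activation above the mean of controls blocked by dofetilide plus 5 SD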;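 note: thallium influx through hERG after potassium depolarization seen as dye fluorescence rise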
KCC2 mod: modulators of human KCC2 chloride dependent transport; KCC2 cells, thallium flux FluoZin-2 fluorescence; B-score of Tl+ flux slope (higher = more flux/activation; lower = inhibition) at 10 µM; 190,000 tested, 2.2% active;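 active = thallium flux slope and its plate-corrected score both differing from the plate sample mean at a set confidence after two filtering rounds, in either direction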;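 note: slope of fluorescence scaled to starting intensity during 10 to 20 s after thallium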
KCNK9 inh: inhibitors of human KCNK9 two-pore domain potassium channel; Q9NPC2; HEK293 KCNK9, FluxOR thallium flux fluorescence; hits give low values; B-score at 10 µM; 310,000 tested, 1.2% active; AID 488922;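 active = ratio B-score over 3 SD below the library mean, with starting fluorescence within 5 SD of its mean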;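 note: negative B-score means less thallium flux so channel inhibition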
KCNQ1 act: human KCNQ1 channel potentiation or activation; P51787; CHO-K1 KCNQ1, thallium flux FluxOR fluorescence; hits give high values; B-score at 10 µM; 310,000 tested, 0.35% active;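 active = fluorescence ratio B-score, a plate-corrected score, at least three library SD, with initial intensity B-score within 5 SD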
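Medium – assay buffer, equal DMSO in all wells · Material – CHO-K1 cell line with stable KCNQ1 potassium channel expression · Signal – kinetic FluxOR thallium fluorescence, 10-s 1-Hz baseline, 110-s post-stimulus read · Compound – single concentration per compound, DMSO matched to controls · Schedule – 37 °C overnight plating, 90-min dark dye load, 20-min compound pretreatment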
KCNQ1 block: human KCNQ1 channel inhibition; P51787; CHO-K1 KCNQ1, FluxOR thallium flux fluorescence; hits give high values; B-score at 10 µM; 310,000 tested, 1.3% active; AID 2642;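 active = compounds whose thallium flux B-score, printed positive for inhibition, exceeds three library SD while starting fluorescence stays within three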;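 note: channel opened by potassium depolarization with thallium stimulus after 20 min compound exposure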
KCNK3 inh: human KCNK3 channel inhibition, primary screen. 340,000 tested, 0.84% active. B-score at 10 µM. O14649. CHO-KCNK3 thallium flux, FluxOR fluorescence; hits give low values;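 active = B-score under library mean minus 4 SD, starting fluorescence ratio at most library mean plus 5 SD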;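 note: more negative B-score means stronger inhibition of thallium flux through KCNK3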
KCNK9 inh conf: confirmation of human KCNK9 potassium channel inhibitors | 4,900 tested, 43% active | shares compounds with KCNK9 inh | AID 492992 | inhibition, % at 10 µM | HEK293 KCNK9 cells, FluxOR thallium flux fluorescence;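 active = thallium signal inhibited by more than 5 SD of the compound-free buffer control wells, on both duplicate plates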
Kir2-1 spec: selectivity of KCNK9 modulators against mouse Kir2.1. inhibition, % at 10 µM. Kir2.1 cells, FluxOR thallium flux fluorescence. 4,900 tested, 4% active. shares compounds with KCNK9 inh;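 active = thallium signal drop more than 5 SD beyond the mean of the no-compound control wells, seen in both duplicate plates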;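 note: signal is fluorescence rise after thallium addition divided by baseline fluorescence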
KCNK9 uninduced: non-induced cell nonspecific activity of KCNK9 modulators; shares compounds with KCNK9 inh; non-induced KCNK9-HEK293, FluxOR thallium flux; inhibition, % at 10 µM; 4,900 tested, 40% active; AID 492997;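 active = thallium signal drop beyond 5 SD of the untreated control mean, on both duplicate plates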
Numbers stand for hits; – = inactive; · = no result given.

SMILES | hERG protect | KCC2 mod | KCNK9 inh | KCNQ1 act | KCNQ1 block | KCNK3 inh | KCNK9 inh conf | Kir2-1 spec | KCNK9 uninduced
COc1ccc(OC)c(CN2CCCC(C(=O)c3ccccc3SC)C2)c1 (centres undefined) | – | · | – | – | – | – | – | – | –
COc1cc(/C=N/NC(=O)COc2ccc(-n3cnnn3)cc2)ccc1OCC(N)=O | – | – | – | – | – | – | · | · | ·
O=Nc1ccc(O)c2ncccc12 | – | – | – | – | – | – | · | · | ·
CCC(C(=O)NCCCc1ccccc1)c1ccccc1 (centres undefined) | – | – | – | – | – | – | · | · | ·
Cc1ccc(-n2ncc3c2CCCC3NC(=O)CSc2ccccn2)cc1C (centres undefined) | – | · | – | – | – | – | – | – | –
CCC(C(=O)O)N1C(=O)/C(=C/C(C)=C/c2ccccc2)SC1=S (centres undefined) | – | – | – | – | – | – | – | – | –
N/C(=N\S(=O)(=O)c1cc(C(F)(F)F)cc(C(F)(F)F)c1)c1ccncc1 | – | · | – | – | – | – | · | · | ·
COC(=O)Cn1c(=O)n(CCc2ccccc2)c(=O)c2c3c(sc21)CCCC3 | – | – | – | – | – | – | – | – | –
COc1ccccc1NC(=S)N(CCc1c(C)[nH]c2ccccc12)Cc1cccs1 | – | – | – | – | – | – | · | · | ·
Cc1cccc(N2CCN(CC(=O)NCc3ccc(Cl)cc3)CC2)c1C | – | · | – | – | – | – | – | – | –
Cc1c(S(=O)(=O)N2CCCCC2)c(=O)n(C)c(=O)n1C | – | · | – | – | – | – | · | · | ·
COc1ccc(NC(=S)N(CCc2c(C)[nH]c3ccc(C)cc23)Cc2cccs2)cc1 | – | – | -9.6 | – | – | – | – | – | 29%
Cc1ccc(NC(=O)CN(C)C(=O)c2cccc(S(=O)(=O)N3CCc4ccccc43)c2)cc1 | · | · | · | · | · | – | · | · | ·
CN(CC(=O)Nc1ccc2c(c1)OCO2)S(=O)(=O)c1cccs1 | – | · | – | – | – | – | · | · | ·
O=C(NCc1ccco1)c1ccc2c(c1)N(Cc1ccccc1)CCS2 | – | – | – | – | – | – | · | · | ·
Clc1ccc(-c2csc(N/N=C/c3cccnc3)n2)c(Cl)c1 | – | – | – | – | – | – | · | · | ·
COc1ccc(CCNC(=O)c2c[nH]c3ccc(F)cc3c2=O)cc1OC | – | · | – | – | – | – | · | · | ·
O=C(CSc1ccc(-c2ccc(Cl)cc2)nn1)N1CCCc2ccccc21 | – | – | – | – | – | – | – | – | –
O=C(NCc1ccccc1)c1cccc(NC(=O)C2CC2)c1 | · | · | · | · | · | – | · | · | ·
CCCCN(CC)C(=O)CSc1nc2ccccc2c(=O)n1CC1COc2ccccc2O1 (centres undefined) | – | – | – | – | – | – | – | – | –
CN(CC(=O)Nc1ccccc1Br)C(=O)c1ccccc1OCc1ccc(Cl)cc1 | · | · | · | · | · | – | · | · | ·
CCOc1ccc(CNC(=O)c2cccc(NC(=O)C3=C(C)OCCS3)c2)cc1 | – | · | – | – | – | – | · | · | ·
COCCNC(=O)C(c1ccc(OC)cc1)N(C(=O)Cn1nnc2ccccc21)c1cccnc1 (centres undefined) | – | – | – | – | – | – | · | · | ·
COC(=O)C[C@H](NC(=O)Cn1cc(C)c(=O)[nH]c1=O)C(=O)OC | · | · | · | · | · | – | · | · | ·
CCOC(=O)N/N=C/c1c(C)c(C(=O)c2ccc(F)cc2)n2ccccc12 | – | – | -11 | – | – | – | – | – | –
COC(=O)C1=NNC(C(=O)OC)C1c1ccccc1 (centres undefined) | · | · | · | · | · | – | · | · | ·
O=C(c1cccs1)c1ccccc1Cc1cccs1 | · | · | · | · | · | – | · | · | ·
COc1ccc2c(c1)CCc1sc(NC(=O)c3ccco3)nc1-2 | – | – | -8.4 | – | – | – | 26% | – | –
O=C(CCC1N=C2c3ccccc3N=C(SCc3ccc(F)cc3)N2C1=O)NCc1ccco1 (centres undefined) | – | – | – | – | – | – | · | · | ·
